# Activity calls are given as the source filed them. No cut-off for these calls is given here.
# System: HT-29
# Experiment: Induction of cell cycle arrest in human HT-29 cells assessed as accumulation at S phase by propidium iodide staining based flow cytometry (reference value: 23.9 +/- 0.3%)
# Assay type: functional
# Conditions: not given
row,SMILES,Activity [%]
1,Cc1ccc(/C=C2\S/C(=N\c3csc(-c4ccc(Cl)cc4)c3)NC2=O)cc1,14.8
2,COc1ccc(/C=C2\S/C(=N\c3csc(-c4ccc(Cl)cc4)c3)NC2=O)cc1OC,11.3

# System: HT-29
# Experiment: Induction of cell cycle arrest in human HT-29 cells assessed as accumulation at G2/M phase by propidium iodide staining based flow cytometry (reference value: 30 +/- 2%)
# Assay type: functional
# Conditions: not given
row,SMILES,Activity [%]
1,Cc1ccc(/C=C2\S/C(=N\c3csc(-c4ccc(Cl)cc4)c3)NC2=O)cc1,84
2,COc1ccc(/C=C2\S/C(=N\c3csc(-c4ccc(Cl)cc4)c3)NC2=O)cc1OC,86.4

# System: HT-29
# Experiment: Induction of chromatin condensation in human HT-29 cells incubated for 2 days by DAPI staining based UV fluorescent microscopy
# Assay type: functional, cell-based
# Conditions: not given
# Procedure, shortened: (§1)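 HT29 cells in 35 mm dishes treated over two days, fixed in 70% ethanol for 5 min and rinsed with PBS. Stained with 1 µM DAPI in PBS for 15 min and imaged by UV fluorescence microscopy for nuclear morphology.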
row,SMILES,Activity
1,Cc1ccc(/C=C2\S/C(=N\c3csc(-c4ccc(Cl)cc4)c3)NC2=O)cc1,Active
2,COc1ccc(/C=C2\S/C(=N\c3csc(-c4ccc(Cl)cc4)c3)NC2=O)cc1OC,Active

# System: HT-29
# Experiment: Induction of nuclear fragmentation in human HT-29 cells incubated for 2 days by DAPI staining based UV fluorescent microscopy
# Assay type: functional, cell-based
# Conditions: not given
# Procedure, shortened: as §1
row,SMILES,Activity
1,Cc1ccc(/C=C2\S/C(=N\c3csc(-c4ccc(Cl)cc4)c3)NC2=O)cc1,Active
2,COc1ccc(/C=C2\S/C(=N\c3csc(-c4ccc(Cl)cc4)c3)NC2=O)cc1OC,Active

# System: HT-29
# Experiment: Induction of mitochondrial membrane potential loss in human HT-29 cells incubated for 2 days by JC1 staining based UV fluorescent microscopy
# Assay type: functional, cell-based
# Conditions: not given
# Procedure, shortened: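 HT29 cells in dishes exposed to test agents, then 1 µM JC-1 added to the medium for 15 min at 37°C. Cells washed with warm PBS and imaged by fluorescence microscopy for J-aggregates (red channel). 50 µM CCCP for 15 min served as depolarization control.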
row,SMILES,Activity
1,Cc1ccc(/C=C2\S/C(=N\c3csc(-c4ccc(Cl)cc4)c3)NC2=O)cc1,Active
2,COc1ccc(/C=C2\S/C(=N\c3csc(-c4ccc(Cl)cc4)c3)NC2=O)cc1OC,Active

# System: HT-29
# Experiment: Induction of ROS generation in human HT-29 cells at cytotoxic IC50 level after 4 hrs by DCF-DA staining based fluorescence assay
# Assay type: functional, cell-based
# Conditions: not given
# Procedure, shortened: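 HT29 cells treated two days after seeding, then loaded with 50 µM DCF-DA for 15 min at 37°C. Cells trypsinized, washed and resuspended in PBS, and 30 000 cells/sample read by flow cytometry (FL-1). Expressed as % of DMSO-treated cells; […] for 1 h served as positive control. Triplicates from three independent experiments.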
row,SMILES,Activity
1,Cc1ccc(/C=C2\S/C(=N\c3csc(-c4ccc(Cl)cc4)c3)NC2=O)cc1,Active
2,COc1ccc(/C=C2\S/C(=N\c3csc(-c4ccc(Cl)cc4)c3)NC2=O)cc1OC,Active

# System: HT-29
# Experiment: Induction of autophagy in human HT-29 cells assessed as increase in acidic vesicles by acridine orange staining based flow cytometry
# Assay type: functional, cell-based
# Conditions: not given
# Procedure, shortened: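 HT29 cells treated for two days with daily medium changes, stained with 1 µg/ml acridine orange for 15 min, then trypsinized and suspended in PBS. FL-3 fluorescence read by flow cytometry on 30 000 cells/sample and expressed in arbitrary units relative to DMSO-treated cells. Triplicates from three independent experiments.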
row,SMILES,Activity
1,Cc1ccc(/C=C2\S/C(=N\c3csc(-c4ccc(Cl)cc4)c3)NC2=O)cc1,Active
2,COc1ccc(/C=C2\S/C(=N\c3csc(-c4ccc(Cl)cc4)c3)NC2=O)cc1OC,Active

# System: HT-29
# Experiment: Induction of autophagy in human HT-29 cells assessed as increase in beclin-1 protein expression by Western blotting method
# Assay type: functional, cell-based
# Conditions: not given
# Procedure, shortened: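 HT29 cells in flasks treated over two days. Total protein homogenates immunoblotted with anti-beclin-1 (1:500), with GAPDH as loading control.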
row,SMILES,Activity
1,Cc1ccc(/C=C2\S/C(=N\c3csc(-c4ccc(Cl)cc4)c3)NC2=O)cc1,Active
2,COc1ccc(/C=C2\S/C(=N\c3csc(-c4ccc(Cl)cc4)c3)NC2=O)cc1OC,Active

# System: HT-29
# Experiment: Induction of redox status changes in human HT-29 cells assessed as RNS content by DAF-2DA staining based fluorescence assay (reference value: 100%)
# Assay type: functional
# Conditions: not given
# Procedure, shortened: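 HT29 cells treated two days after seeding, then loaded with 1 µM DAF-2DA for 30 min at 37°C. Cells trypsinized and resuspended in PBS, and 30 000 cells/sample measured by flow cytometry (FL-1). Expressed as % of DMSO-treated cells. Triplicates from three independent experiments.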
row,SMILES,Activity [%]
1,Cc1ccc(/C=C2\S/C(=N\c3csc(-c4ccc(Cl)cc4)c3)NC2=O)cc1,155
2,COc1ccc(/C=C2\S/C(=N\c3csc(-c4ccc(Cl)cc4)c3)NC2=O)cc1OC,116.3

# System: HT-29
# Experiment: Induction of redox status changes in human HT-29 cells assessed as RNS content by DHR123 staining based fluorescence assay (reference value: 100%)
# Assay type: functional
# Conditions: not given
# Procedure, shortened: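 HT29 cells treated two days after seeding, then loaded with 25 µM DHR for 20 min at 37°C. Cells trypsinized and resuspended in PBS, and 30 000 cells/sample read by flow cytometry (FL-1). Expressed as % of DMSO controls. Triplicates from three independent experiments.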
row,SMILES,Activity [%]
1,Cc1ccc(/C=C2\S/C(=N\c3csc(-c4ccc(Cl)cc4)c3)NC2=O)cc1,95
2,COc1ccc(/C=C2\S/C(=N\c3csc(-c4ccc(Cl)cc4)c3)NC2=O)cc1OC,83.6

# System: HT-29
# Experiment: Induction of redox status changes in human HT-29 cells assessed as GSH content by fluorescence based microtiter plate method (reference value: 100%)
# Assay type: functional
# Conditions: not given
# Procedure, shortened: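 HT29 cells exposed 48 h after seeding for 24 h, then extracted into ice-cold 10% perchloric acid with 2 mM EDTA and spun at 15 000 g. GSH in the supernatant measured by a fluorescence microtiter plate method; pellet protein measured by modified Lowry. Values in nmol GSH/mg protein, shown as % of DMSO controls. Triplicates from three experiments.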
row,SMILES,Activity [%]
1,Cc1ccc(/C=C2\S/C(=N\c3csc(-c4ccc(Cl)cc4)c3)NC2=O)cc1,73.9
2,COc1ccc(/C=C2\S/C(=N\c3csc(-c4ccc(Cl)cc4)c3)NC2=O)cc1OC,108.1

# System: HT-29
# Experiment: Inhibition of cell growth in human HT-29 cells assessed as mitotic index ratio in absence of 1 mM ascorbic acid (reference value: 1)
# Assay type: functional
# Conditions: not given
# Procedure, shortened: (§2)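 HT29 cells treated daily from 48 h after seeding, over three days with daily medium changes, in 0.1% (v/v) DMSO vehicle. Cells trypsinised, mixed 1:1 with 0.04% trypan blue, and living cells counted by haemocytometer under microscope. Mitotic index is treated count relative to DMSO control. Triplicate determinations, two independent experiments, mean ± S.E.M.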
row,SMILES,Ratio
1,Cc1ccc(/C=C2\S/C(=N\c3csc(-c4ccc(Cl)cc4)c3)NC2=O)cc1,0.02
2,COc1ccc(/C=C2\S/C(=N\c3csc(-c4ccc(Cl)cc4)c3)NC2=O)cc1OC,0.04

# System: HT-29
# Experiment: Inhibition of cell growth in human HT-29 cells assessed as mitotic index ratio in presence of 1 mM ascorbic acid (reference value: 1.12 +/- 0.03)
# Assay type: functional
# Conditions: not given
row,SMILES,Ratio
1,Cc1ccc(/C=C2\S/C(=N\c3csc(-c4ccc(Cl)cc4)c3)NC2=O)cc1,0.02
2,COc1ccc(/C=C2\S/C(=N\c3csc(-c4ccc(Cl)cc4)c3)NC2=O)cc1OC,0.04

# System: HT-29
# Experiment: Cytotoxicity against human HT-29 cells after 72 hrs by MTT assay
# Assay type: functional, cell-based
# Conditions: HT-29, 72 h
# Procedure, shortened: (§3)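 Cells seeded at 10^4/well, exposed 24 h later to graded concentrations (0.01–100 µM) for 72 h at 37°C; MTT 0.5 mg/ml for 2 h, formazan dissolved in DMSO, absorbance at 570 nm. […] Colon lines in DMEM, breast lines in RPMI, both with 10% FCS.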
row,SMILES,IC50 [nM]
1,Cc1ccc(/C=C2\S/C(=N\c3csc(-c4ccc(Cl)cc4)c3)NC2=O)cc1,6400
2,COc1ccc(/C=C2\S/C(=N\c3csc(-c4ccc(Cl)cc4)c3)NC2=O)cc1OC,10900

# System: not listed separately
# Experiment: Cytotoxicity against human HCT116 cells after 72 hrs by MTT assay
# Assay type: functional, cell-based
# Conditions: HCT-116, 72 h
# Procedure, shortened: as §3
row,SMILES,IC50 [nM]
1,Cc1ccc(/C=C2\S/C(=N\c3csc(-c4ccc(Cl)cc4)c3)NC2=O)cc1,1000
2,COc1ccc(/C=C2\S/C(=N\c3csc(-c4ccc(Cl)cc4)c3)NC2=O)cc1OC,1700

# System: SW-620
# Experiment: Cytotoxicity against human SW620 cells after 72 hrs by MTT assay
# Assay type: functional, cell-based
# Conditions: SW-620, 72 h
# Procedure, shortened: as §3
row,SMILES,IC50 [nM]
1,Cc1ccc(/C=C2\S/C(=N\c3csc(-c4ccc(Cl)cc4)c3)NC2=O)cc1,1500
2,COc1ccc(/C=C2\S/C(=N\c3csc(-c4ccc(Cl)cc4)c3)NC2=O)cc1OC,> 50000

# System: MCF7
# Experiment: Cytotoxicity against human MCF7 cells after 72 hrs by MTT assay
# Assay type: functional, cell-based
# Conditions: MCF7, 72 h
# Procedure, shortened: as §3
row,SMILES,IC50 [nM]
1,Cc1ccc(/C=C2\S/C(=N\c3csc(-c4ccc(Cl)cc4)c3)NC2=O)cc1,900
2,COc1ccc(/C=C2\S/C(=N\c3csc(-c4ccc(Cl)cc4)c3)NC2=O)cc1OC,7600

# System: MDA-MB-231
# Experiment: Cytotoxicity against human MDA-MB-231 cells after 72 hrs by MTT assay
# Assay type: functional, cell-based
# Conditions: MDA-MB-231, 72 h
# Procedure, shortened: as §3
row,SMILES,IC50 [nM]
1,Cc1ccc(/C=C2\S/C(=N\c3csc(-c4ccc(Cl)cc4)c3)NC2=O)cc1,900
2,COc1ccc(/C=C2\S/C(=N\c3csc(-c4ccc(Cl)cc4)c3)NC2=O)cc1OC,1900

# System: HT-29
# Experiment: Growth inhibition of human HT-29 cells at cytotoxic IC50 level after 3 days by trypan blue dye exclusion assay
# Assay type: functional
# Conditions: not given
# Procedure, shortened: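 HT29 cells treated 48 h after seeding, dosed daily with daily medium change over three days; drug diluted in DMSO, controls 0.1% (v/v) DMSO. Cells trypsinized, mixed 1:1 with 0.04% trypan blue, live cells counted by hematimeter. Reported as mitotic index (treated/DMSO count); triplicates from two independent experiments.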
row,SMILES,growth inhibition (GI) [%]
1,Cc1ccc(/C=C2\S/C(=N\c3csc(-c4ccc(Cl)cc4)c3)NC2=O)cc1,90
2,COc1ccc(/C=C2\S/C(=N\c3csc(-c4ccc(Cl)cc4)c3)NC2=O)cc1OC,90

# System: HT-29
# Experiment: Reduction in cell growth of human HT-29 cells at cytotoxic IC50 level after 3 days by trypan blue dye exclusion assay
# Assay type: functional, cell-based
# Conditions: not given
# Procedure, shortened: as §2
row,SMILES,inhibition
1,Cc1ccc(/C=C2\S/C(=N\c3csc(-c4ccc(Cl)cc4)c3)NC2=O)cc1,Active
2,COc1ccc(/C=C2\S/C(=N\c3csc(-c4ccc(Cl)cc4)c3)NC2=O)cc1OC,Active

# System: HT-29
# Experiment: Induction of cell cycle arrest in human HT-29 cells assessed as accumulation at subG1 phase by propidium iodide staining based flow cytometry (reference value: 6.9 +/- 0.5%)
# Assay type: functional
# Conditions: not given
row,SMILES,Activity [%]
1,Cc1ccc(/C=C2\S/C(=N\c3csc(-c4ccc(Cl)cc4)c3)NC2=O)cc1,21.5
2,COc1ccc(/C=C2\S/C(=N\c3csc(-c4ccc(Cl)cc4)c3)NC2=O)cc1OC,20.6

# System: HT-29
# Experiment: Induction of redox status changes in human HT-29 cells assessed as ROS content in absence of 1 mM ascorbic acid by DCF-DA staining based fluorescence assay (reference value: 100%)
# Conditions: not given
row,SMILES,Activity [%]
1,Cc1ccc(/C=C2\S/C(=N\c3csc(-c4ccc(Cl)cc4)c3)NC2=O)cc1,172
2,COc1ccc(/C=C2\S/C(=N\c3csc(-c4ccc(Cl)cc4)c3)NC2=O)cc1OC,141.6

# System: HT-29
# Experiment: Induction of redox status changes in human HT-29 cells assessed as ROS content in presence of 1 mM ascorbic acid by DCF-DA staining based fluorescence assay (reference value: 65.7 +/- 4.7%)
# Conditions: not given
row,SMILES,Activity [%]
1,Cc1ccc(/C=C2\S/C(=N\c3csc(-c4ccc(Cl)cc4)c3)NC2=O)cc1,102.5
2,COc1ccc(/C=C2\S/C(=N\c3csc(-c4ccc(Cl)cc4)c3)NC2=O)cc1OC,112.1

# Source: ChEMBL document CHEMBL3414496, “Synthesis and biological evaluation of novel 2-heteroarylimino-1,3-thiazolidin-4-ones as potential anti-tumor agents” (Eur J Med Chem, 2015)
